The values that follow come from ChEMBL document CHEMBL4706594, “Targeting the aryl hydrocarbon receptor with a novel set of triarylmethanes” (Eur J Med Chem, 2020).

For orientation: EC50 means the midpoint of the concentration-response curve. As usually defined, the IC50 is the concentration needed to halve the response being measured.

Series [1] deals with HepG2. As to the kind of experiment: Cytotoxicity against human HepG2 cells harboring AhR assessed as reduction in cell viability at 0.1 to 10 uM measured for 24 to 72 hrs by MTT assay. The series is classed as cell-based. As to conditions: hepg2, 10 µM, dose lower 0.1 µM, time lower 24 hrs, dose upper 10 µM, time upper 72 hrs. A digest of the protocol:
(§1)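 AhR-HepG2 cells were treated for 24–72 h with compounds at 0.1, 1.0, 5.0 and 10.0 µM, some also at 2.5 and 7.5 µM. MTT at 0.5 mg/mL was added and plates incubated at 37 °C. Formazan was dissolved in DMSO and absorbance read at 490 nm. Viability below 85% of vehicle counted as cytotoxic. One-way ANOVA with Dunnett's test; mean ± SEM, n≥3.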
(In general: Tetrazolium assays rely on reduction of a dye to a coloured formazan, in cell work by metabolically active cells.)

Series [2] can be described thus: Cytotoxicity against human HepG2 cells harboring AhR assessed as reduction in cell viability at > 5 uM measured for 24 hrs by MTT assay relative to control. The series is classed as cell-based. The conditions noted are these: read-out: INH. A digest of the protocol:
as §1

In series [3] the target is T1, Aryl hydrocarbon receptor (Homo sapiens, UniProt P35869).
T1 sequence (P35869 whole entry): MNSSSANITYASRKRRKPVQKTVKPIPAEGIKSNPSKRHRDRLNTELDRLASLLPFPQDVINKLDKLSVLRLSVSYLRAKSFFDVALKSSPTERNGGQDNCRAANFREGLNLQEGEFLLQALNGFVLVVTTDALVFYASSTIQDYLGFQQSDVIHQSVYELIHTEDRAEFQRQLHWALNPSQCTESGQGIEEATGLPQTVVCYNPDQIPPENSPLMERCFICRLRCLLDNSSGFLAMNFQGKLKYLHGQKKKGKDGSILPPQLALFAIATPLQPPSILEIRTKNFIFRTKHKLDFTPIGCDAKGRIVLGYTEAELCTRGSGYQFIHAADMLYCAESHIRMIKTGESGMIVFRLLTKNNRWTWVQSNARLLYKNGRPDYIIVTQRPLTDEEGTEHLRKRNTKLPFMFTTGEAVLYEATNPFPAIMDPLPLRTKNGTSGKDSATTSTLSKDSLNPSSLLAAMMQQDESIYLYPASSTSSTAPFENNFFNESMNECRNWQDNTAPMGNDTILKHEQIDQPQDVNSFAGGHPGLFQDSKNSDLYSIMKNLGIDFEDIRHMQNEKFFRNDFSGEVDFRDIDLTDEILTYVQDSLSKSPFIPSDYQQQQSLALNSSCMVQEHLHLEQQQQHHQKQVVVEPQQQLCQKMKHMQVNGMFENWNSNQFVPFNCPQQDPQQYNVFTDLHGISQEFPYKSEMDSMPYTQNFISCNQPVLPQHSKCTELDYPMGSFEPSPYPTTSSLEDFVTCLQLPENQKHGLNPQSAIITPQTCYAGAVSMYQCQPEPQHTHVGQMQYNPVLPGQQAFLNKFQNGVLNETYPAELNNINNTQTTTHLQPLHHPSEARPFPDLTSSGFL
As to conditions: HepG2, human, 24 h, read-out: RUmax.

Series [4] deals with T1, Aryl hydrocarbon receptor. As to conditions: HepG2, human, 24 h, read-out: RUmax. This is another data set of the same source.
Series [5] has as its target T1, Aryl hydrocarbon receptor. The conditions noted are these: HepG2, human, 24 h, read-out: RUmax. The source holds these as a separate data set.
Series [6] addresses T1, Aryl hydrocarbon receptor. As to the kind of experiment: Agonist activity at AhR in human HepG2 cells co-transfected with pSELECT-zeo-Lucia and CYP1A1 assessed as induction of receptor transactivation incubated for 24 hrs by luciferase reporter gene assay. The series is classed as cell-based. On the technique in general: In a reporter assay the amount or activity of a reporter protein is the signal.

Series [7] addresses T1, Aryl hydrocarbon receptor. As to the kind of experiment: Antagonist activity at AhR in human HepG2 cells assessed as inhibition of FICZ-induced AhR transcriptional activity incubated for 24 hrs by Quanti-Luc reagent based luminescence assay. The series is classed as cell-based.
Series [8] concerns the target T1, Aryl hydrocarbon receptor. As to the kind of experiment: Antagonist activity at AhR in human HepG2 cells co-transfected with pSELECT-zeo-Lucia and CYP1A1 assessed as inhibition of FICZ-induced receptor transactivation at 30 uM incubated for 24 hrs by luciferase reporter gene assay relative to control. The series is classed as cell-based. The conditions noted are these: hepg2, 24 h.

Series [9] deals with T1, Aryl hydrocarbon receptor. The conditions noted are these: HepG2, human, 24 h, read-out: RUmax. The source holds these as a separate data set.
In series [10] the test system is HepG2. The series is described as follows: Cytotoxicity against human HepG2 cells harboring AhR assessed as reduction in cell viability at 0.1 to 10 uM measured after 24 hrs by MTT assay. As to conditions: hepg2, 24 h, dose 0.1-10 µM. The format is cell-based. A digest of the protocol:
as §1

Series [11] concerns the target T1, Aryl hydrocarbon receptor. The conditions noted are these: HepG2, human, 24 h, read-out: RUmax. The source holds these as a separate data set.

Turning to `CC(=O)Oc1ccc(C(c2ccccn2)c2c[nH]c3ccccc23)cc1` (stereo not drawn), the Activity result in the series with HepG2 [1] was “Non-Toxic”.

As for `CC(=O)Oc1ccc(C(c2ccc(C(C)(C)C)cc2)c2ccccn2)cc1` (stereo not drawn), in series [2], the cytotoxicity at 24 h was found to be 50%. The inhibition at 1 µM in series [3] amounted to 113%. Moreover, in series [4], the activity at 1 µM was found to be 5.32%.

Regarding `CC(=O)Oc1ccc(C(c2ccc(C)cc2)c2ccccn2)cc1` (stereo not drawn), in series [5], the activity at 10 µM was 9.42%. In addition, the EC50 in series [6] was more than 100 µM.

On to `CC(=O)Oc1ccc(C(c2ccc(C(C)(C)C)cc2)c2cccc[n+]2[O-])cc1` (stereo not drawn), for which the cytotoxicity at 24 h in series [2] came to 50%. In addition, the inhibition at 1 µM in series [3] came to 120%. Besides, the activity at 1 µM in series [4] worked out at 6.1%.

Take `CC(=O)Oc1ccc(C(c2ccc(C(F)(F)F)cc2)c2ccccn2)cc1` (stereo not drawn): the cytotoxicity at 24 h in [2] amounted to 50%. The inhibition at 1 µM in [3] came out at 117%. Besides, the activity at 1 µM in series [4] was determined as 7.71%.

As for `Cc1ccccc1/N=N/c1ccc(NC(=O)c2ccnn2C)c(C)c1`, the IC50 in [7] stood at 2.43 µM. Besides, the RUmax in [8] is recorded as 54.5%.

As for `CC(=O)Oc1ccc(C(c2ccccn2)n2nnc3ccccc32)cc1` (stereo not drawn), the inhibition at 10 µM in series [9] was found to be 142%. The activity at 10 µM in [5] was found to be 9.23%. Further, the concentration giving a half-maximal response (EC50) in [6] was more than 100 µM.

`COc1ccc(C(c2ccccn2)c2c(O)ccc3ccccc23)cc1` (stereo not drawn): in the series on HepG2 [1], the Activity result is given as “Non-Toxic”.

Turning to `COc1ccc(C(O)(c2ccccn2)c2ccc3ccccc3n2)cc1` (stereo not drawn), the Activity result with HepG2 [1] is recorded as “Non-Toxic”.

As to `CC(C)(C)c1ccc(C(c2ccc(O)cc2)c2ccccn2)cc1` (stereo not drawn), the cytotoxicity at 24 h in [2] is more than 90%. Also, the inhibition at 1 µM in series [3] is 113%. The activity at 1 µM in [4] was 6.89%.

`Oc1ccc(C(c2ccc(Br)cc2)c2ccccn2)cc1` (stereo not drawn): the activity at 10 µM in series [5] was determined as 7.71%. Further, the concentration for a half-maximal effect (EC50) in series [6] is more than 100 µM.

Turning to `CC(=O)Oc1ccc(C(c2ccc(Br)cc2)c2ccccn2)cc1` (stereo not drawn), the inhibition at 10 µM in [9] turned out to be 143%. Besides, the activity at 10 µM in series [5] stood at 6.32%. Moreover, the EC50 in [6] was more than 1000 µM.

Regarding `COc1ccc(C(c2ccccn2)c2cccs2)cc1` (stereo not drawn), in [9], the inhibition at 10 µM came to 137%. Moreover, in the series on HepG2 [1], the Activity result is on record as “Non-Toxic”. In series [5], the activity at 10 µM came out at 10.5%. The concentration giving a half-maximal response (EC50) in [6] was more than 50 µM.

Turning to `COc1ccc(C(c2ccccn2)n2nnc3ccccc32)cc1` (stereo not drawn), the activity at 10 µM in series [5] was 8.86%. Further, in series [6], the EC50 is more than 100 µM.

In the case of `COc1ccc(C(O)(c2ccc(C(F)(F)F)cc2)c2ccccn2)cc1` (stereo not drawn), the values for the Activity entry with HepG2 [1] and in the series on HepG2 [10] were “Non-Toxic” and “Toxic”, respectively. Besides, the activity at 10 µM in series [5] turned out to be 26.6%. Besides, the concentration giving a half-maximal response (EC50) in series [6] was 52 µM.

For the compound `CC(=O)Oc1ccc(C(c2ccc(F)cc2)c2ccccn2)cc1` (stereo not drawn), in series [9], the inhibition at 10 µM turned out to be 118%. Besides, the activity at 10 µM in series [5] stood at 8.77%. Besides, the 50% effective concentration (EC50) in series [6] is more than 100 µM.

For `Oc1ccc(C(c2ccccn2)c2c(O)ccc3ccccc23)cc1` (stereo not drawn), the Activity result in the series with HepG2 [1] is reported as “Non-Toxic”.

Turning to `Oc1ccccc1C(c1ccc(Cl)cc1)c1ccccn1` (stereo not drawn), the inhibition at 10 µM in series [9] was 115%. Further, the activity at 10 µM in series [5] amounted to 7.18%. For the same compound, the half-maximal effective concentration (EC50) in [6] is more than 1000 µM.

As to `Cc1ccc(C(c2ccccn2)c2ccccc2O)cc1` (stereo not drawn), the inhibition at 10 µM in series [9] turned out to be 114%. Moreover, the activity at 10 µM in series [5] amounted to 6.93%. Moreover, in [6], the EC50 was more than 100 µM.

As to `Oc1ccccc1C(c1ccc(F)cc1)c1ccccn1` (stereo not drawn), the inhibition at 10 µM in series [9] worked out at 112%. For the same compound, the activity at 10 µM in series [5] was determined as 6.89%. In addition, the EC50 in series [6] was more than 1000 µM.

Take `CC(=O)Oc1ccc(C(c2ccc(Br)cc2)c2cccc[n+]2[O-])cc1` (stereo not drawn): the inhibition at 10 µM in series [9] is 106%. Further, the activity at 10 µM in series [5] turned out to be 8.8%. Also, the half-maximal effective concentration (EC50) in series [6] was more than 100 µM.

Consider `O=Cc1c2[nH]c3ccccc3c2cc2[nH]c3ccccc3c12`, for which the Emax at 18 µM in series [11] was 100%.

Regarding `COc1ccc(C(c2ccccn2)c2c[nH]c3ccccc23)cc1` (stereo not drawn), the Activity result with HepG2 [1] is on record as “Non-Toxic”. Also, in [5], the activity at 10 µM is 114%. Moreover, the EC50 in series [6] was 21.7 µM.

On to `Cc1ccc(C(c2ccc(O)cc2)c2ccccn2)cc1` (stereo not drawn), for which the inhibition at 10 µM in [9] was 139%. The activity at 10 µM in series [5] came to 7.09%. Also, the EC50 in series [6] was more than 100 µM.

As for `CC(=O)Oc1ccc(C(c2ccc(C)cc2)c2cccc[n+]2[O-])cc1` (stereo not drawn), the inhibition at 10 µM in series [9] was found to be 93.3%. The activity at 10 µM in [5] worked out at 6.28%. For the same compound, in series [6], the EC50 was more than 200 µM.

As to `Oc1ccc(C(c2ccc(Cl)cc2)c2ccccn2)cc1` (stereo not drawn), in series [5], the activity at 10 µM turned out to be 6.59%. Besides, the concentration giving a half-maximal response (EC50) in series [6] was more than 100 µM.

`CC(=O)Oc1ccc(C(c2ccc(OC(C)=O)cc2)c2ccccn2)cc1` [BISACODYL]: the inhibition at 10 µM in [9] came to 107%. Also, in series [5], the activity at 10 µM is 6.58%. Besides, in [6], the concentration giving a half-maximal response (EC50) was more than 1000 µM.

For the compound `CC(=O)Oc1ccc(C(c2ccc(Cl)cc2)c2cccc[n+]2[O-])cc1` (stereo not drawn), in series [9], the inhibition at 10 µM is 78.8%. In series [5], the activity at 10 µM turned out to be 7.78%. Further, the EC50 in series [6] is more than 200 µM.

With `CC(=O)Oc1ccc(C(c2ccc(Cl)cc2)c2ccccn2)cc1` (stereo not drawn), the inhibition at 10 µM in [9] amounted to 128%. For the same compound, in [5], the activity at 10 µM amounted to 6.26%. Further, in [6], the EC50 is more than 1000 µM.

Take `Oc1ccc(C(c2ccc(F)cc2)c2ccccn2)cc1` (stereo not drawn): in series [5], the activity at 10 µM came to 7.79%. The half-maximal effective concentration (EC50) in [6] was more than 400 µM.

For the compound `CC(=O)Oc1ccc(C(c2ccccn2)c2c(OC(C)=O)ccc3ccccc23)cc1` (stereo not drawn), the inhibition at 10 µM in [9] worked out at 144%. Further, the activity at 10 µM in [5] is 5.17%. The EC50 in series [6] is more than 200 µM.

`Oc1ccccc1C(c1ccc(Br)cc1)c1ccccn1` (stereo not drawn): in [9], the inhibition at 10 µM came to 117%. Besides, in series [5], the activity at 10 µM worked out at 7.99%. Besides, the EC50 in series [6] was more than 1000 µM.

With `CC(=O)Oc1ccc(C(c2ccc(F)cc2)c2cccc[n+]2[O-])cc1` (stereo not drawn), the inhibition at 10 µM in series [9] worked out at 92.4%. In addition, in [5], the activity at 10 µM is 6.51%. Also, in [6], the EC50 is more than 1000 µM.

As to `Oc1ccc(C(c2ccccn2)c2cccs2)cc1` (stereo not drawn), in the series with HepG2 [1], the Activity entry is given as “Non-Toxic”.

`CC(C)(C)c1ccc(C(c2ccccn2)c2ccccc2O)cc1` (stereo not drawn): in series [5], the activity at 10 µM was 6.81%. Besides, the 50% effective concentration (EC50) in series [6] is more than 1000 µM.
